The source of these data is ChEMBL document CHEMBL4196174, “Discovery of Indole Derivatives as Novel and Potent Dengue Virus Inhibitors” (J Med Chem, 2018).

One series relates to dengue virus type 4. Description: Antiviral activity against Dengue virus 4 DAKHD34460 infected in African green monkey Vero cells assessed as reduction in viral yield after 4 days by qRT-PCR analysis. Type of series: functional, organism-based. To be noted: 96 h. The method in brief:
(§1)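 Virus yield reduction in Vero cells (seeded 5×10^4/well). Next day infected with DENV (MOI 0.01) in assay medium (MEM, 2% FBS, 0.075% bicarbonate, 2 mM L-glutamine). After 1 h, input virus was removed and cells rinsed 3 times. Medium with 3- or 5-fold compound serial dilutions was then added. Incubation was 4 days (DENV-2, DENV-4) or 7 days (DENV-1, DENV-3). Supernatant viral RNA was measured by RT-qPCR, and EC50 obtained by logarithmic interpolation.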
(In general: Quantitative PCR measures a nucleic acid by following its amplification.)

In series [1] the test system is dengue virus type 2. The experiment in a line: Antiviral activity against Dengue virus 2 Rega infected in African green monkey Vero cells assessed as log10 reduction of viral RNA replication at nontoxic dose after 4 days by qRT-PCR analysis relative to control. In kind it is functional.
A further series deals with dengue virus type 3. The experiment in a line: Antiviral activity against Dengue virus 3 H87 infected in African green monkey Vero cells assessed as reduction in viral yield after 7 days by qRT-PCR analysis. In kind it is functional, organism-based. To be noted: 168 h. The method in brief: as §1
A short description of series [2]: Selectivity index, ratio of CC50 for African green monkey Vero cells to EC50 for Dengue virus 2 Rega. In kind it is toxicity. To be noted: read-out: Ratio CC50/EC50.
Series [3] deals with Salmonella typhimurium. The experiment in a line: Mutagenicity in Salmonella typhimurium in presence of human liver S9 fraction by Ames test. In kind it is toxicity, organism-based. To be noted: salmonella enterica subsp. enterica serovar typhimurium. (In the Ames test, an excess of revertant colonies over the control signals mutagenicity.)
Series [4] can be described thus: Cytotoxicity against African green monkey Vero cells assessed as cell growth inhibition after 4 days by MTS/PMS method. In kind it is cell-based. Conditions: chlorocebus sabaeus, Vero cells. The essentials:
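Cytotoxicity run as in the yield assay, but without virus. Vero cells (5×10^4/well) were exposed to 3- or 5-fold serial dilutions in MEM with 2% FBS. Viability was read by the MTS/PMS colorimetric method. CC50 was derived by logarithmic interpolation.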

The subject of series [5] is dengue virus type 2. Description: Antiviral activity against Dengue virus 2 Rega infected in African green monkey Vero cells assessed as reduction in viral yield after 4 days by qRT-PCR analysis. In kind it is functional, organism-based. Conditions: Dengue virus, Rega, Vero, 96 h. The essentials:
as §1

The subject of series [6] is Salmonella typhimurium. Description: Mutagenicity in Salmonella typhimurium in absence of human liver S9 fraction by Ames test. In kind it is toxicity, organism-based. Conditions: salmonella enterica subsp. enterica serovar typhimurium.
Another series deals with dengue virus type 1. The experiment in a line: Antiviral activity against Dengue virus 1 Djibouti D1/H/IMTSSA/98/606 infected in African green monkey Vero cells assessed as reduction in viral yield after 7 days by qRT-PCR analysis. In kind it is functional, organism-based. To be noted: Djibouti D1/H/IMTSSA/98/606, Vero, 168 h. The essentials: as §1
Series [7] is described as follows: Half life in human liver microsomes. In kind it is ADME, microsome. (Liver microsomes are vesicles of endoplasmic reticulum, rich in cytochrome P450 enzymes.)
Series [8] in a line: Solubility of the compound in DMSO solution at pH 7.4. Type of series: physicochemical. Conditions: read-out: solubility. The essentials:
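Solubility measured at pH 7.4, starting from a DMSO solution.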

One may read the pEC50 as the EC50 on a negative log10 scale, so that one unit is a factor of ten. A word on the CC50: it is the concentration that lowers cell viability or growth by half. Broadly, the half-life is the time in which the quantity being followed falls by half. Usually solubility stands for the concentration that dissolves in the medium under given conditions.

Each structure is given as a SMILES string. pEC50: −log10 of the molar value. In brackets after ≈: the same amount, converted by molar mass.

For `COc1ccc(NC(C(=O)c2c[nH]c3ccccc23)c2ccccc2)cc1OC` (stereo not drawn), the pEC50 with dengue virus type 4 is 5.35; in the series on dengue virus type 3, 4.53; in the series with dengue virus type 2 [5], 7.11; in the series with dengue virus type 1, 5.80. For the same molecule, in the series with dengue virus type 2 [1], the FC was 3.8. For the same molecule, the selectivity ratio in [2] was determined as 380. In addition, the Activity entry with Salmonella typhimurium [3] and with Salmonella typhimurium [6] was “Non-Toxic” in each case. For the same molecule, the CC50 at 96 h in series [4] worked out at 29 µM.
For the molecule `COc1cc(NC(C(=O)c2c[nH]c3ccc(CCCO)cc23)c2ccccc2)cc(OC)c1` (stereo not drawn), the half-life in series [7] was 38 min. In addition, the solubility in series [8] worked out at 23 µM (≈ 10.2 µg/mL). In series [4], the CC50 at 96 h is 56 µM. Moreover, the pEC50 in the series with dengue virus type 2 [5] was 7.02.
